# How the values were obtained:
# [1] = target: T1, MAP kinase-interacting serine/threonine-protein kinase 1 (Homo sapiens, UniProt Q9BUB5); test: Inhibition of MNK1
# Target sequence in this assay (Q9BUB5 whole entry): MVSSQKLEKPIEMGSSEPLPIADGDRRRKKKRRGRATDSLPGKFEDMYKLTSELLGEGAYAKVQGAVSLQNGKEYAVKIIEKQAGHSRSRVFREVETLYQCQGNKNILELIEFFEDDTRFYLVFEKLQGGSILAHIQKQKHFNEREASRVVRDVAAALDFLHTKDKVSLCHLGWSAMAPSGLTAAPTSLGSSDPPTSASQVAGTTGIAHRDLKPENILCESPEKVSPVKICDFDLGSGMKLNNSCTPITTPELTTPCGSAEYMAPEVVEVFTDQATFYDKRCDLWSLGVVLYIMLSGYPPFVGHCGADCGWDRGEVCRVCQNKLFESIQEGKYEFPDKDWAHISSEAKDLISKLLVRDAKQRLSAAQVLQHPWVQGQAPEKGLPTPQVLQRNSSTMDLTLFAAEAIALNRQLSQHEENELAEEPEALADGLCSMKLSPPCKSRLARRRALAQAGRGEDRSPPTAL
# [2] = target: T2, MAP kinase-interacting serine/threonine-protein kinase 2 (Homo sapiens, UniProt Q9HBH9); test: Inhibition of MNK2
# Target sequence in this assay (Q9HBH9 whole entry): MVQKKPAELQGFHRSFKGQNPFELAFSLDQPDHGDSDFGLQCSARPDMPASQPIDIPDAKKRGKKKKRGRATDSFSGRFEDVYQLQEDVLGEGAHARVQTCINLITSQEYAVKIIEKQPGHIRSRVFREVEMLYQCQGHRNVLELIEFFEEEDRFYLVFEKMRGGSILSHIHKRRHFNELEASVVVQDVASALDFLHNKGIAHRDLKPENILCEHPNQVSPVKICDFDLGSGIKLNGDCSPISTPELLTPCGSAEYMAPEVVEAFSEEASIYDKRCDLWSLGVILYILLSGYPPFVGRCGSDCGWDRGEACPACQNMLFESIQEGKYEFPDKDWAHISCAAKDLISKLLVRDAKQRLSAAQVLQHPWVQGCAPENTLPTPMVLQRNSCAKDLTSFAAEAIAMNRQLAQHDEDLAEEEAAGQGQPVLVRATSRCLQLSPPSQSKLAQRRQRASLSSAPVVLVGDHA
# [3] = target: T2, MAP kinase-interacting serine/threonine-protein kinase 2; test: Inhibition of MNK2 at 5 uM
# How it was run: (§1)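 Recombinant MNK1 (4 μg/mL) or MNK2 (0.7 μg/mL) final. Reaction contained 100 μM ATP and 300 μM eIF4E-derived peptide, run 60 min at 30 °C. ADP was detected by resorufin fluorescence. Tested at 5 μM in duplicate.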
# Target sequence in this assay (Q9HBH9 whole entry, looked up): as the sequence (Q9HBH9 whole entry) above
# [4] = target: T1, MAP kinase-interacting serine/threonine-protein kinase 1; test: Inhibition of MNK1 at 5 uM; how it was run: as §1
# Target sequence in this assay (Q9BUB5 whole entry, looked up): as the sequence (Q9BUB5 whole entry) above
# [5] = target: RAC-alpha serine/threonine-protein kinase (Homo sapiens) (UniProt P31749); test: Inhibition of AKT1 at 5 uM
# How it was run: (§2)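 Single-concentration panel run at an outside kinase screening provider. The compound was tested at 5 μM in duplicate.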
# [6] = target: Dual specificity mitogen-activated protein kinase kinase 1 (Homo sapiens) (UniProt Q02750); test: Inhibition of MEK1 at 5 uM; how it was run: as §2
# [7] = target: Casein kinase I isoform alpha (Homo sapiens) (UniProt P48729); test: Inhibition of CK1alpha1 at 5 uM; how it was run: as §2
# [8] = target: Insulin-like growth factor 1 receptor (Homo sapiens) (UniProt P08069); test: Inhibition of IGF1R at 5 uM; how it was run: as §2
# [9] = target: Focal adhesion kinase 1 (Homo sapiens) (UniProt Q05397); test: Inhibition of FAK at 5 uM; how it was run: as §2
# [10] = target: Epidermal growth factor receptor (Homo sapiens) (UniProt P00533); test: Inhibition of EGFR at 5 uM; how it was run: as §2
# [11] = target: Ribosomal protein S6 kinase alpha-1 (Homo sapiens) (UniProt Q15418); test: Inhibition of RPS6KA1 at 5 uM; how it was run: as §2
# [12] = test system: Serine/threonine-protein kinase B-raf (Homo sapiens), P15056 [V600E]; test: Inhibition of B-RAFV600E at 5 uM; how it was run: as §2
# [13] = target: 3-phosphoinositide-dependent protein kinase 1 (Homo sapiens) (UniProt O15530); test: Inhibition of PDK1 at 5 uM
# Sequence of 3-phosphoinositide-dependent protein kinase 1 (Homo sapiens) (O15530 whole entry, looked up): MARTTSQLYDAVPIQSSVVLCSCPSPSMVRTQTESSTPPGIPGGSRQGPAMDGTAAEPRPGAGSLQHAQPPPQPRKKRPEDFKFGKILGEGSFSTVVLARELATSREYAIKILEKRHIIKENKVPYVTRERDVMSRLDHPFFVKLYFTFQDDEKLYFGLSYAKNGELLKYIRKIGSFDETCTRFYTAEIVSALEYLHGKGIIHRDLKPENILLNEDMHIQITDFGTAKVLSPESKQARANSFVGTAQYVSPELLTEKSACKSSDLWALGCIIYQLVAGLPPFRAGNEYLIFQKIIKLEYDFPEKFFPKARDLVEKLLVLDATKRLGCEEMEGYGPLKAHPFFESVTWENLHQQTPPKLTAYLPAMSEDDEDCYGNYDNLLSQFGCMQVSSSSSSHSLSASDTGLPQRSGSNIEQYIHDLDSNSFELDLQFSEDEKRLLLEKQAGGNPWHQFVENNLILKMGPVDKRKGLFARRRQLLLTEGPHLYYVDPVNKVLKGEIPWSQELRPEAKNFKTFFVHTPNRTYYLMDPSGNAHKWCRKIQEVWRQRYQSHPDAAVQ
# [14] = target: Tyrosine-protein kinase JAK2 (Homo sapiens) (UniProt O60674); test: Inhibition of JAK2 at 5 uM; how it was run: as §2
# [15] = target: Serine/threonine-protein kinase pim-1 (Homo sapiens) (UniProt P11309); test: Inhibition of PIM1 at 5 uM; how it was run: as §2
# [16] = target: Serine/threonine-protein kinase pim-2 (Homo sapiens) (UniProt Q9P1W9); test: Inhibition of PIM2 at 5 uM; how it was run: as §2
# Sequence of Serine/threonine-protein kinase pim-2 (Homo sapiens) (Q9P1W9 whole entry, looked up): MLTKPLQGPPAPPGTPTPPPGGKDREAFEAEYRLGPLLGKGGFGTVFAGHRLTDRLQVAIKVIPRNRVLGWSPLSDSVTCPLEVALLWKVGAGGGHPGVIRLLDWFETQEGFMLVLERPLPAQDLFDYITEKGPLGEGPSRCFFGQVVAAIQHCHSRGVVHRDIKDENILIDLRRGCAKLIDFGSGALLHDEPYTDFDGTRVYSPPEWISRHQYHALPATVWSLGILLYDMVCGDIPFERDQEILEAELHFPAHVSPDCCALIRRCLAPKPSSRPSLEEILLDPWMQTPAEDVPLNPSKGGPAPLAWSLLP
# [17] = target: Mitogen-activated protein kinase 3 (Homo sapiens) (UniProt P27361); test: Inhibition of ERK1 at 5 uM; how it was run: as §2
# [18] = target: Fibroblast growth factor receptor 1 (Homo sapiens) (UniProt P11362); test: Inhibition of FGFR1 at 5 uM; how it was run: as §2
# [19] = target: Hepatocyte growth factor receptor (Homo sapiens) (UniProt P08581); test: Inhibition of MET at 5 uM; how it was run: as §2
# Sequence of Hepatocyte growth factor receptor (Homo sapiens) (P08581 whole entry): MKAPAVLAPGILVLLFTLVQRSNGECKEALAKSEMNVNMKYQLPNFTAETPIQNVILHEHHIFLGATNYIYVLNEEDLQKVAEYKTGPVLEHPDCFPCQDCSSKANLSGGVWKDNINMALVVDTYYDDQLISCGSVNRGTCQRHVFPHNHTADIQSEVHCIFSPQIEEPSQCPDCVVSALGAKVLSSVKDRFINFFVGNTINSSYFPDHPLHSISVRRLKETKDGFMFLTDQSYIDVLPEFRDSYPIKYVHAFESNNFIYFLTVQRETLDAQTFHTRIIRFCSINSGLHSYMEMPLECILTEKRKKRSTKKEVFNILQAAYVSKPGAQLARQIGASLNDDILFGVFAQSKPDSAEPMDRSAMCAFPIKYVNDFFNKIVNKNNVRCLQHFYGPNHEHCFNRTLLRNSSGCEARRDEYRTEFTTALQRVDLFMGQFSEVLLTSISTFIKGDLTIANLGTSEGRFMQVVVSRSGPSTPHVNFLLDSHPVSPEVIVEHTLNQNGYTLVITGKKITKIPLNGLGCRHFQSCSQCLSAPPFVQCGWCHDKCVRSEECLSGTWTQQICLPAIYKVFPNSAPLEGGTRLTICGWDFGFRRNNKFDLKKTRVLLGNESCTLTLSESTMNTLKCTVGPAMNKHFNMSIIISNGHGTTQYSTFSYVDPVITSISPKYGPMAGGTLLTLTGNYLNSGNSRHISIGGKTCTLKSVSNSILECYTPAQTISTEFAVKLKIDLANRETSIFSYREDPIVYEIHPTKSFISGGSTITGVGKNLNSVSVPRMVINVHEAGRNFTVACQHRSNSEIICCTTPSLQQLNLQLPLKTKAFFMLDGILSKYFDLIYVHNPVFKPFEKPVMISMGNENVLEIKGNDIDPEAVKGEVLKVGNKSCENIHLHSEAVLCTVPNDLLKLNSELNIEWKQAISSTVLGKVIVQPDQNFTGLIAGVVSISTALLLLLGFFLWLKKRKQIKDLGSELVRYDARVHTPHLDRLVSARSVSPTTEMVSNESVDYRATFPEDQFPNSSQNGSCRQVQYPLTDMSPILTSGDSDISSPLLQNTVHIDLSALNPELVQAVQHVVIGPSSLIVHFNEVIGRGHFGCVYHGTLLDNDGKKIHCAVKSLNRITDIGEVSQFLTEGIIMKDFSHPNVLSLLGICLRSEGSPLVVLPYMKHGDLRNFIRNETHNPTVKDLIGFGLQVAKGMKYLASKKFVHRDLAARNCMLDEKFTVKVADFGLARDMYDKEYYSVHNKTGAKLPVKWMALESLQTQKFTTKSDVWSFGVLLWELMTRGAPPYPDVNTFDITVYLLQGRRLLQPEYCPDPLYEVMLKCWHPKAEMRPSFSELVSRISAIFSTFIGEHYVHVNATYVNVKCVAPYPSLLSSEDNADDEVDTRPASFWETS
# [20] = target: Serine/threonine-protein kinase Sgk1 (Homo sapiens) (UniProt O00141); test: Inhibition of SGK1 at 5 uM; how it was run: as §2
# [21] = target: Dual specificity tyrosine-phosphorylation-regulated kinase 1A (Homo sapiens) (UniProt Q13627); test: Inhibition of DYRK1A at 5 uM; how it was run: as §2
# [22] = target: Serine/threonine-protein kinase 4 (Homo sapiens) (UniProt Q13043); test: Inhibition of MST1 at 5 uM; how it was run: as §2
# [23] = target: Mitogen-activated protein kinase 14 (Homo sapiens) (UniProt Q16539); test: Inhibition of p38alpha at 5 uM; how it was run: as §2
# [24] = target: Receptor-type tyrosine-protein kinase FLT3 (Homo sapiens) (UniProt P36888); test: Inhibition of FLT3 at 5 uM; how it was run: as §2
# Sequence of Receptor-type tyrosine-protein kinase FLT3 (Homo sapiens) (P36888 whole entry): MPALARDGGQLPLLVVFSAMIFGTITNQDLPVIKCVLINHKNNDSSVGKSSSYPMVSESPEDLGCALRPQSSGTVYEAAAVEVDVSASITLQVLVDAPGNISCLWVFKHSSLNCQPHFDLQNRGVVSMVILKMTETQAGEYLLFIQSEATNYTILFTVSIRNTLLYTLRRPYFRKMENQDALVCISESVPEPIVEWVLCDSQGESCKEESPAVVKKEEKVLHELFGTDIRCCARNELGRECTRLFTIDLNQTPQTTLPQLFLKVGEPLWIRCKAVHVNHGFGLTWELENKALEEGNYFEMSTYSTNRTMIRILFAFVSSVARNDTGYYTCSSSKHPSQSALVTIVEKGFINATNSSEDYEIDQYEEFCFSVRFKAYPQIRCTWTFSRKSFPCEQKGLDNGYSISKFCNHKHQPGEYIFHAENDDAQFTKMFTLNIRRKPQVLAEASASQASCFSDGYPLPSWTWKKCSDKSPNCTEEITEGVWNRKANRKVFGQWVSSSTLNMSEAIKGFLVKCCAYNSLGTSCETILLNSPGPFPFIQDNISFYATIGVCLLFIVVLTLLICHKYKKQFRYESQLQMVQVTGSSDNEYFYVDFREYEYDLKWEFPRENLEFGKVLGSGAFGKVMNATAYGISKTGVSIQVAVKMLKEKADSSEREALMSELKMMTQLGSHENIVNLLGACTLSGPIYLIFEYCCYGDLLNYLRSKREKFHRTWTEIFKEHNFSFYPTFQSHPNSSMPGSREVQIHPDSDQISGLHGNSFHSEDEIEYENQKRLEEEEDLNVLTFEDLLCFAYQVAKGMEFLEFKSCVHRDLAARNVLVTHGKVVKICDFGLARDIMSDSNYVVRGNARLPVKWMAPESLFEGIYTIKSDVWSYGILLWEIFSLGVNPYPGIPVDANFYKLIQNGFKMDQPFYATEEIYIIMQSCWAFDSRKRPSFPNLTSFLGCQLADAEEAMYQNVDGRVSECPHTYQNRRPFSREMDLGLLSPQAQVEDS
# [25] = target: Mast/stem cell growth factor receptor Kit (Homo sapiens) (UniProt P10721); test: Inhibition of KIT at 5 uM; how it was run: as §2
# [26] = target: Inhibitor of nuclear factor kappa-B kinase subunit beta (Homo sapiens) (UniProt O14920); test: Inhibition of IKK-beta at 5 uM; how it was run: as §2
# [27] = target: Platelet-derived growth factor receptor alpha (Homo sapiens) (UniProt P16234); test: Inhibition of PDGFRalpha at 5 uM; how it was run: as §2
# [28] = target: NUAK family SNF1-like kinase 1 (Homo sapiens) (UniProt O60285); test: Inhibition of ARK5 at 5 uM; how it was run: as §2
# Sequence of NUAK family SNF1-like kinase 1 (Homo sapiens) (O60285 whole entry): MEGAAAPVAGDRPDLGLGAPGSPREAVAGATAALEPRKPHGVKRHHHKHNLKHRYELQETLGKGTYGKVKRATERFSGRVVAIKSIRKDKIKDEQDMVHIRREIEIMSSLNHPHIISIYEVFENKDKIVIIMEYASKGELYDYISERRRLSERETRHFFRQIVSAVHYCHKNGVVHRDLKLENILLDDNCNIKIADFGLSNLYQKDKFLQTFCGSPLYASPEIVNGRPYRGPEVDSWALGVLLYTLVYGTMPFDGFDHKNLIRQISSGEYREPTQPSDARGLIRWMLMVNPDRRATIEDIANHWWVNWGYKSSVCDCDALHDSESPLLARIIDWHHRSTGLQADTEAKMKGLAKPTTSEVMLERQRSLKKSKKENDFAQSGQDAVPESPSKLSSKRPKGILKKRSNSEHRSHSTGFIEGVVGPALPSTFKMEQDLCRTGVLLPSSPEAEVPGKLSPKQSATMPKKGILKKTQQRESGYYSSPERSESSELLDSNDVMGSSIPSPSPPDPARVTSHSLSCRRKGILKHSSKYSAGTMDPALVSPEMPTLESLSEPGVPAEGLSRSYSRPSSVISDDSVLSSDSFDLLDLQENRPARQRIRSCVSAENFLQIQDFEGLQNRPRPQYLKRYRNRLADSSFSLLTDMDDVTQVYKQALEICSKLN
smiles,measurement,setting,value
Clc1ccc(Nc2ncnc3[nH]ncc23)cc1,IC50,[1],580 nM
CNc1ccc2ncc(-c3cccc(O)c3)n2n1,IC50,[1],1530 nM
OCCCNc1ccc2ncc(-c3ccc(F)cc3)n2n1,IC50,[1],2410 nM
O=c1[nH]cnc2cc3n[nH]cc3cc12,IC50,[1],8170 nM
c1cc(-c2cnc3sc(NCC4CC4)nn23)ccn1,IC50,[1],1710 nM
CNc1ccc2ncc(-c3ccc(F)cc3)n2n1,IC50,[1],4050 nM
c1ccc2cc(Nc3ncnc4[nH]ncc34)ccc2c1,IC50,[1],1350 nM
Fc1ccc(Nc2ncnc3[nH]cnc23)cc1,IC50,[1],1030 nM
c1cc(-c2cc(C3CCNCC3)[nH]n2)ccn1,IC50,[1],646 nM
same,IC50,[2],575 nM
COc1cc2ncnc(Nc3cc(Br)c(O)c(Br)c3)c2cc1OC,IC50,[1],120 nM
NC(=O)c1ccc(-c2cc(-c3ccccc3)cnc2N)cc1,IC50,[1],5150 nM
Fc1cccc(Nc2ncnc3n[nH]cc23)c1,IC50,[1],1090 nM
COCCNc1ccc2ncc(-c3ccc(Cl)cc3)n2n1,IC50,[1],1620 nM
OCCCNc1ccc2ncc(-c3ccccc3F)n2n1,IC50,[1],3240 nM
COC(=O)c1ccc(Nc2[nH]cnc3ncnc2-3)cc1,IC50,[1],850 nM
Brc1ccc(Nc2ncnc3[nH]ncc23)cc1,IC50,[1],1560 nM
COc1cc2ncnc(Nc3cccc(Cl)c3)c2cc1OC [TYRPHOSTIN AG-1478],IC50,[1],530 nM
c1cnn2c(-c3ccncc3)cnc2c1,IC50,[1],3800 nM
CC(C)CNc1nn2c(-c3ccncc3)cnc2s1,IC50,[1],6180 nM
COc1cc2ncnc(Nc3cccc(Br)c3)c2cc1OC,IC50,[1],630 nM
CCNc1nc(C)c(-c2ccnc(Nc3ccc(N4CCNCC4)cc3)n2)s1,inhibition,[3],80%
same,inhibition,[4],97%
OCCNc1ccc2ncc(-c3ccc(Cl)cc3)n2n1,IC50,[1],2930 nM
Brc1cccc(Nc2ncnc3cc4nc[nH]c4cc23)c1,IC50,[1],2800 nM
c1ccc(-c2cnc3ccc(NCCc4ccccn4)nn23)cc1,IC50,[1],4280 nM
CNc1cc2c(Nc3cccc(Br)c3)ncnc2cn1,IC50,[1],1700 nM
COCCNc1ccc2ncc(-c3ccc(F)cc3)n2n1,IC50,[1],4090 nM
NC(=O)c1ccc(Nc2ncnc3[nH]cnc23)cc1,IC50,[1],160 nM
c1cc(-c2cc(C3CCNCC3)n[nH]2)ccn1,inhibition,[5],0%
same,inhibition,[6],5%
same,inhibition,[7],10%
same,inhibition,[8],3%
same,inhibition,[9],15%
same,inhibition,[10],1%
same,inhibition,[11],11%
same,inhibition,[12],9%
same,inhibition,[13],0%
same,inhibition,[14],0%
same,inhibition,[15],4%
same,inhibition,[16],1%
same,inhibition,[17],0%
same,inhibition,[4],87%
same,inhibition,[18],8%
same,inhibition,[19],1%
same,inhibition,[20],7%
same,inhibition,[21],0%
same,inhibition,[22],0%
same,inhibition,[23],2%
same,inhibition,[24],0%
same,inhibition,[25],7%
same,inhibition,[26],6%
same,inhibition,[27],1%
same,inhibition,[28],3%

# Reference: ChEMBL document CHEMBL1240515, “Discovery of mitogen-activated protein kinase-interacting kinase 1 inhibitors by a comprehensive fragment-oriented virtual screening approach” (J Med Chem, 2010)
